According to ChEMBL document CHEMBL1649351, “Synthesis, in vitro antimicrobial and in vivo antitumor evaluation of novel pyrimidoquinolines and its nucleoside derivatives” (Eur J Med Chem, 2011):

What was measured:
Escherichia coli = test: Antibacterial activity against Escherichia coli at 50 mg/disk after 24 to 28 hrs by agar disk diffusion method; format: functional
Pseudomonas aeruginosa = test: Antibacterial activity against Pseudomonas aeruginosa at 50 mg/disk after 24 to 28 hrs by agar disk diffusion method; format: functional
Mus musculus [1] = test: Acute toxicity in human HeLa cells xenografted ip dosed Swiss albino mouse assessed as mortality measured up to 2 weeks; format: organism-based; conditions: in vivo, 336 h
Method in brief: (§1)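 Adult Swiss albino mice were fasted 12 h and randomised into groups of 10. Each group got one i.p. dose from a graded series, given at 1 ml/kg body weight; controls got vehicle alone. Food and water were returned right after dosing. Mortality was followed for up to two weeks, and LD50 was taken as the dose giving 50% mortality.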

HepG2 [2] = test: Antitumor activity against human HepG2 cells xenografted in Swiss albino mouse assessed as increase of mouse survival at 10 ug/kg, ip for 10 days (reference value: 22 +/- 1.90 day); format: functional
Nakaseomyces glabratus = test: Antifungal activity against Candida glabrata at 50 mg/disk after 5 days by agar disk diffusion method; format: functional
Candida albicans = test: Antifungal activity against Candida albicans at 50 mg/disk after 5 days by agar disk diffusion method; format: functional
HepG2 [3] = test: Antitumor activity against human HepG2 cells xenografted in Swiss albino mouse assessed as increase mouse life span at 10 ug/kg, ip for 10 days relative to control; format: functional
HeLa [4] = test: Antitumor activity against human HeLa cells xenografted in Swiss albino mouse assessed as increase mouse life span at 10 ug/kg, ip for 10 days relative to control; format: functional
Bacillus subtilis = test: Antibacterial activity against Bacillus subtilis at 50 mg/disk after 24 to 28 hrs by agar disk diffusion method; format: functional
Mus musculus [5] = test: Acute toxicity in human HepG2 cells xenografted ip dosed Swiss albino mouse assessed as mortality measured up to 2 weeks; format: organism-based; conditions: in vivo, 336 h; method in brief: as §1
Lactococcus lactis = test: Antibacterial activity against Streptococcus lactis at 50 mg/disk after 24 to 28 hrs by agar disk diffusion method; format: functional
HeLa [6] = test: Antitumor activity against human HeLa cells xenografted in Swiss albino mouse assessed as increase of mouse survival at 10 ug/kg, ip for 10 days (reference value: 22 +/- 1.90 day); format: functional

| Compound | diameter of the inhibition zone (DIZ) (Escherichia coli) | diameter of the inhibition zone (DIZ) (Pseudomonas aeruginosa) | LD50 (Mus musculus [1]) | Survival (HepG2 [2]) | diameter of the inhibition zone (DIZ) (Nakaseomyces glabratus) | diameter of the inhibition zone (DIZ) (Candida albicans) | Activity (HepG2 [3]) | Activity (HeLa [4]) | diameter of the inhibition zone (DIZ) (Bacillus subtilis) | LD50 (Mus musculus [5]) | diameter of the inhibition zone (DIZ) (Lactococcus lactis) | Survival (HeLa [6]) | inhibition zone (IZ) (Nakaseomyces glabratus) |
| --- | --- | --- | --- | --- | --- | --- | --- | --- | --- | --- | --- | --- | --- |
| CC1(C)CC(=O)C2=C(C1)Nc1nc(NN)[nH]c(=O)c1C2c1ccc([N+](=O)[O-])cc1 (stereo unspecified) | 15 mm | 15 mm | 0.1 mg/kg | 28 days | 8 mm | 9 mm | 31% | 38% | 15 mm | 0.089 mg/kg | 15 mm | 29 days |  |
| CSc1nc2c(c(=O)[nH]1)C(c1ccc([N+](=O)[O-])cc1)C1=C(CC(C)(C)CC1=O)N2[C@@H]1O[C@H](COC(C)=O)[C@@H](OC(C)=O)[C@H](OC(C)=O)[C@H]1OC(C)=O (stereo partly specified) | 23 mm | 22 mm | 0.111 mg/kg | 36 days | 8 mm | 8 mm | 66% | 61% | 20 mm | 0.109 mg/kg | 20 mm | 37 days |  |
| CCn1cc(C(=O)O)c(=O)c2ccc(C)nc21 [NALIDIXIC ACID] | 25 mm | 25 mm |  |  |  |  |  |  | 25 mm |  | 25 mm |  |  |
| CC1(C)CC(=O)C2=C(C1)Nc1nc3[nH]nc(-c4ccc(Cl)cc4)n3c(=O)c1C2c1ccc([N+](=O)[O-])cc1 (stereo unspecified) | 18 mm | 17 mm | 0.089 mg/kg | 36 days | 7 mm | 9 mm | 51% | 57% | 18 mm | 0.095 mg/kg | 15 mm | 34 days |  |
| CSc1nc2c(c(=O)[nH]1)C(c1ccc([N+](=O)[O-])cc1)C1=C(CC(C)(C)CC1=O)N2[C@@H]1O[C@H](COC(C)=O)[C@H](OC(C)=O)[C@H](OC(C)=O)[C@H]1OC(C)=O (stereo partly specified) | 25 mm | 23 mm |  |  | 8 mm | 7 mm |  |  | 20 mm |  | 19 mm |  |  |
| CC1(C)CC(=O)C2=C(C1)Nc1nc(Nn3c(=O)c4cc5c(=O)n(Nc6nc7c(c(=O)[nH]6)C(c6ccc([N+](=O)[O-])cc6)C6=C(CC(C)(C)CC6=O)N7)c(=O)c5cc4c3=O)[nH]c(=O)c1C2c1ccc([N+](=O)[O-])cc1 (stereo unspecified) | 23 mm | 22 mm | 0.099 mg/kg | 38 days | 12 mm | 13 mm | 58% | 53% | 22 mm | 0.099 mg/kg | 25 mm | 29 days |  |
| Cc1n[nH]c2nc3c(c(=O)n12)C(c1ccc([N+](=O)[O-])cc1)C1=C(CC(C)(C)CC1=O)N3 (stereo unspecified) | 18 mm | 22 mm |  |  | 11 mm | 11 mm |  |  | 18 mm |  | 21 mm |  |  |
| CC1(C)CC(=O)C2=C(C1)Nc1nc3n(N)c(-c4ccccc4)cn3c(=O)c1C2c1ccc([N+](=O)[O-])cc1 (stereo unspecified) | 23 mm | 23 mm |  |  | 6 mm | 8 mm |  |  | 20 mm |  | 20 mm |  |  |
| CC1(C)CC(=O)C2=C(C1)Nc1nc(N)[nH]c(=O)c1C2c1ccc([N+](=O)[O-])cc1 (stereo unspecified) | 27 mm | 23 mm | 0.09 mg/kg | 35 days | 9 mm | 9 mm | 49% | 50% | 25 mm | 0.095 mg/kg | 20 mm | 31 days |  |
| CC1(C)CC(=O)C2=C(C1)Nc1nc3[nH]ncn3c(=O)c1C2c1ccc([N+](=O)[O-])cc1 (stereo unspecified) | 19 mm | 18 mm | 0.098 mg/kg | 31 days | 9 mm | 9 mm | 55% | 51% | 20 mm | 0.1 mg/kg | 20 mm | 30 days |  |
| CSc1nc2c(c(=O)[nH]1)C(c1ccc([N+](=O)[O-])cc1)C1=C(CC(C)(C)CC1=O)N2[C@@H]1O[C@H](COC(C)=O)[C@@H](OC(C)=O)[C@@H]1OC(C)=O (stereo partly specified) | 21 mm | 23 mm |  |  | 9 mm | 8 mm |  |  | 19 mm |  | 20 mm |  |  |
| CSc1nc2c(c(=O)[nH]1)C(c1ccc([N+](=O)[O-])cc1)C1=C(CC(C)(C)CC1=O)N2 (stereo unspecified) | 13 mm | 14 mm |  |  | 8 mm | 7 mm |  |  | 13 mm |  | 14 mm |  |  |
| CSc1nc2c(c(=O)[nH]1)C(c1ccc([N+](=O)[O-])cc1)C1=C(CC(C)(C)CC1=O)N2[C@@H]1O[C@H](CO)[C@H](O)[C@H](O)[C@H]1O (stereo partly specified) | 22 mm | 22 mm |  |  | 7 mm | 8 mm |  |  | 21 mm |  | 20 mm |  |  |
| CC1(C)CC(=O)C2=C(C1)Nc1nc3[nH]nnn3c(=O)c1C2c1ccc([N+](=O)[O-])cc1 (stereo unspecified) | 20 mm | 19 mm |  |  | 10 mm | 12 mm |  |  | 23 mm |  | 18 mm |  |  |
| CC1(C)CC(=O)C2=C(C1)Nc1nc(N/N=C\c3ccccc3)[nH]c(=O)c1C2c1ccc([N+](=O)[O-])cc1 (stereo unspecified) | 17 mm | 16 mm |  |  | 6 mm | 7 mm |  |  | 17 mm |  | 18 mm |  |  |
| NYSTATIN |  |  |  |  |  |  |  |  |  |  |  |  | 20 mm |
| COc1ccc(/C=N\Nc2nc3c(c(=O)[nH]2)C(c2ccc([N+](=O)[O-])cc2)C2=C(CC(C)(C)CC2=O)N3)cc1 (stereo unspecified) | 17 mm | 16 mm |  |  | 8 mm | 7 mm |  |  | 15 mm |  | 16 mm |  |  |
